SIAE primary: human SIAE inhibition, primary screen. Q9HAT2. SIAE FP-Rh probe binding, fluorescence polarization. inhibition, % at 9.66 µM. 0.69% of 370,000 active. AID 1053197;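 active = inhibition above a cutoff: mean of compounds within the control limits plus 3 SD of those, cut at about 17% in these data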;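 also: 0% = plate median of compound wells and 100% = probe without SIAE protein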
TCR CD3 inh: human TCR-CD3 binding inhibition. TAMRA-labeled TCR probe fluorescence, biochemical. inhibition, % at 9.4 µM. 0.37% of 360,000 active. AID 651800; in the data active = inhibition above about 19%;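 also: recombinant mutant TCR 2C K166C tagged with TAMRA read by polarization; 0% = receptor in buffer alone and 100% = receptor with positive control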
PRMT1 FP inh: blocks human protein arginine methyltransferase 1; 1.3% of 370,000 active; inhibition, % at 2.79 µM; Q99873; recombinant PRMT1, activity-based probe fluorescence polarization; AID 652257;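 active = inhibition above about 21% made by adding two undisclosed values, limit read from the data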
HTRA1 inhibitor: inhibitors of human serine peptidase HTRA1; recombinant HTRA1, FP-rhodamine activity-based probe, fluorescence polarization; inhibition, % at 5.96 µM; 0.5% of 340,000 active; AID 504803; in the data active = inhibition above about 36%;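 also: 0% = enzyme with DMSO and 100% = wells lacking enzyme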
Target sequence (Q92743 whole entry, looked up): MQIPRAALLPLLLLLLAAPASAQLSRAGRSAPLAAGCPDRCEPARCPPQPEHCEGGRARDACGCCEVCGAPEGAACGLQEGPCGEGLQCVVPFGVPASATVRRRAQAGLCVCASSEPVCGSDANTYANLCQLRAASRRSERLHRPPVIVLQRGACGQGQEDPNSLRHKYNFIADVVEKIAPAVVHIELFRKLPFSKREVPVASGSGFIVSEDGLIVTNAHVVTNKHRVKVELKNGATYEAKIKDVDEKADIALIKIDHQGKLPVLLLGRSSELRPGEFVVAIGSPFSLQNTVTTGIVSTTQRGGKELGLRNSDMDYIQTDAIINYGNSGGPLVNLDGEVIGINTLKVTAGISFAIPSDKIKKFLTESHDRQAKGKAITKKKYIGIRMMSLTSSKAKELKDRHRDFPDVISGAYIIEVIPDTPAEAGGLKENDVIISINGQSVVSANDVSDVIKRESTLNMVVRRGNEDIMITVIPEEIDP
mABHD4 FP: inhibitors of mouse ABHD4. AID 720543. inhibition, % at 8.92 µM. 0.54% of 370,000 active. purified mABHD4, FP-Rh probe fluorescence polarization. Q8VD66;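 active = inhibition exceeding the mean over every tested compound plus 3 SD, cut at about 30% in these data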;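 also: 0% = plate median of compound wells and 100% = S159A mutant with DMSO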
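Material: mouse ABHD4 enzyme, wild type; Benchmarks: S159A mutant high control, sample median low control; Buffer or medium: HEPES pH 7.0, NaCl, Pluronic buffer; Signal: fluorescence polarization; Read-out: percent inhibition of probe binding, normalized to plate controls; Timing: pre-incubation 45 min, probe exposure 60 min, at 25 °C; Dosing: 8.92 µM, single dose.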
mABHD4 conf: confirmation of mouse ABHD4 inhibitors | 55% of 1,800 active | inhibition, % at 8.92 µM | AID 720658 | shares compounds with mABHD4 FP | purified mABHD4, FP-Rh probe fluorescence polarization;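 active = mean inhibition across replicates above the hit cutoff set in the primary screen, cut at about 30% in these data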;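 also: 0% = wild-type ABHD4 with DMSO and 100% = catalytically dead S159A mutant with DMSO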
Active calls of the source: *; . = no result given; + = active, no number. The list is not random: actives were taken first. Their share in the collection is about 2.6%.

SMILES	SIAE primary	TCR CD3 inh	PRMT1 FP inh	HTRA1 inhibitor	mABHD4 FP	mABHD4 conf
COc1cc2c(cc1OC)C(c1ccccc1)N(C(=O)CCl)CC2 (stereo not given)	1.6	-6.0	2.1	6.4	8.2	.
CCOC(=O)c1ccc(N2NC(=O)/C(=C/c3ccc(OC(=O)c4ccco4)c(OC)c3)C2=O)cc1	3.7	-1.5	12.3	.	33.0*	11.9
O=C(O)c1ccc(N2CCN(C(c3ccccc3)c3ccccc3)CC2)c([N+](=O)[O-])c1	-1.8	-3.7	3.8	-4.3	32.4*	47.4*
c1ccc(-c2sc3ccccc3c2-c2ccc(OCCN3CCCC3)cc2)cc1	1.7	0.2	-2.3	-26.6	30.6*	28.5
CCOc1ccccc1C1C(C#N)=C(N)Oc2cc(N)ccc21 (stereo not given)	4.3	-2.0	7.9	9.0	30.7*	-0.6
COc1cc(C(=O)NC2CCCCN(Cc3cccc(C(F)(F)F)c3)C2=O)cc(OC)c1OC (stereo not given)	2.7	.	-1.1	.	-5.0	.
Cc1cccc(-c2cccc3c4c([nH]c23)[C@@H]2C[C@H](N(C)C(=O)c3ccco3)[C@H]([C@H](C)O)C(=O)N2CC4)c1	7.4	.	3.7	.	-4.5	.
CCOC(=O)c1c(C)n2c3c(cc(C)cc13)CCC2	1.9	-0.8	-0.7	-4.0	30.6*	-4.0
C/C(=N\NC(=O)COc1ccccc1-c1ccccc1)c1ccccn1	2.1	-5.7	-4.6	-4.9	-12.3	.
O=C(C1=C(O)C(=O)N(CCc2ccccc2)C1c1cccs1)c1ccco1 (stereo not given)	-3.1	0.3	2.2	1.4	35.1*	31.5*
COc1ccccc1NS(=O)(=O)c1ccc(O)c(C(=O)OCC(=O)N2c3ccccc3CC2C)c1 (stereo not given)	-5.5	-4.0	-0.5	-12.8	34.9*	28.6
Cc1ccc(NC(=O)CC2SC(=O)N(c3ccccc3)C2=O)cc1 (stereo not given)	5.0	-18.0	13.5	4.3	-4.0	.
CCN(C(=O)COC(=O)c1ccc(Sc2ncn[nH]2)c([N+](=O)[O-])c1)c1ccccc1C	-0.1	.	2.6	.	12.2	.
COC(=O)[C@]12C[C@H](CC(=O)N3CCN(C(=O)C4CC4)CC3)C(=O)N(CCC3=CCCCC3)C1=C[C@H](C1CCCC1)O[C@@H]2C	1.1	.	5.4	.	0.8	.
Cc1cc(=O)oc2cc(OCC(=O)Nc3ccccc3C(=O)O)ccc12	-4.0	0.9	2.7	1.2	35.2*	39.2*
Cc1cc2nc3c(=O)n(CCc4ccccc4)c(=O)[nH]c3nc2cc1N	10.2	2.8	109.4*	34.9	54.6*	19.6
Cc1nn(CC(=O)NC2CCCCC2)c(C)c1[N+](=O)[O-]	2.2	0.0	1.0	2.9	-4.3	.
C[C@H]1[C@@H](N(C)C)CC[C@@]23CCCN2C(=O)CCC[C@@H]13	3.4	.	-2.3	.	10.2	.
O=C(Cn1cnc2ccccc2c1=O)N1CCN(C(=O)C2CCCO2)CC1 (stereo not given)	-0.2	.	7.3	.	8.0	.
Cc1cc(Br)cn2c(Cc3ccccc3)c(-c3cccc(Cl)c3)nc12	-12.3	3.5	8.8	.	-35.3	.
CCN(CC)c1ccc2cc(C(N)=O)c(=O)oc2c1	10.1	10.9	-3.5	9.7	41.4*	4.4
Cc1ccc(Cn2cc(CN3[C@@H](CC(C)C)COc4cccc(F)c4S3(=O)=O)nn2)cc1	-2.7	.	3.6	.	-4.1	.
CC(C)CNC(=O)C1CSCCS(=O)(=O)N1Cc1ccccc1 (stereo not given)	-1.9	.	3.5	.	6.6	.
Cc1ccc(/C=C2\SC(=S)N(C3CCS(=O)(=O)C3)C2=O)o1 (stereo not given)	4.6	0.0	20.9	14.0	34.3*	-6.5
CCC(c1nnc(SCC(=O)Nc2cc(C)on2)o1)N(C)C (stereo not given)	-1.9	-9.4	5.3	-1.5	-7.2	.
SMILES	SIAE primary	TCR CD3 inh	PRMT1 FP inh	HTRA1 inhibitor	mABHD4 FP	mABHD4 conf
Cc1ccccc1-c1cc(=O)c2c(O)cccc2o1	-4.7	-0.1	-1.7	-6.0	1.6	.
CC12CCC3c4ccc(OCCCO)c([N+](=O)[O-])c4CCC3C1CCC2=O (stereo not given)	-0.9	-9.3	2.8	.	4.1	.
COc1ccc(/C=N/Nc2cc(C)nc3ccc(OC)cc23)c(OC)c1	9.6	-5.2	-4.1	3.8	30.7*	50.8*
Cc1cccc(Nc2ccc(C(=O)O)cc2[N+](=O)[O-])c1C	-1.2	-4.3	5.6	5.5	36.8*	29.6*
O=C(CCc1nc(-c2ccccc2F)no1)NCCc1cccc(F)c1	-1.9	.	7.3	.	-2.0	.
COc1cccc(CNS(=O)(=O)c2c(C)nc3sccn3c2=O)c1	0.1	4.7	3.9	4.2	64.8*	-2.8
Cc1nc2nc(C)n(CCN3CCOCC3)c(=O)c2c(-c2cccc([N+](=O)[O-])c2)c1C(=O)CCCCCCCCCCN1CCC(c2ccccc2)(c2ccccc2)CC1	9.0	3.3	0.4	-38.8	30.1*	39.1*
CC(=O)N1C[C@@H](CO)[C@@H](N(C)C(=O)/C=C/c2ccccc2)C[C@H]1c1ccccc1	0.3	-0.7	1.9	.	3.6	.
O=C(N1CCCC1)n1ncc(-c2ccc(-c3ccccc3)cc2)n1	-7.3	.	2.2	.	46.8*	41.8*
CCC(C)(C)c1ccc(OCCCC[n+]2ccc(C)cc2)c(C(C)(C)CC)c1	3.1	-6.4	2.6	.	33.3*	49.8*
CCCNc1c(F)c(F)c2c(C)c3ccccc3nc2c1F	15.0	7.1	13.8	50.9*	50.8*	44.5*
O=[N+]([O-])c1cccc(N=Cc2ccccc2)c1	1.9	1.7	0.0	-2.2	4.9	.
COc1ccccc1N1CCN(S(=O)(=O)c2ccc3c(c2)CCC(=O)N3)CC1	0.7	.	1.4	.	2.7	.
CCN(CC)C(=O)[C@H]1C[C@H](CC(=O)NCCc2ccccn2)C(=O)N2CCc3c([nH]c4cc(-c5ccco5)ccc34)[C@]12C	4.3	-4.4	2.3	5.7	0.7	.
Cn1c(SCc2ccc(F)cc2)nnc1-c1cnccn1	-3.5	-5.2	1.7	2.3	3.0	.
O=C(COc1ccc(Cl)cc1Cl)NC(=S)N1CCCc2ccccc21	1.3	-4.9	14.7	28.6	8.9	.
COc1cc(NC(=O)NS(=O)(=O)c2ccc(C)cc2)cc(OC)c1	12.1	-1.3	-1.3	10.1	11.7	.
O=C(Nc1ccccc1F)c1ccc2c(c1)CCN2S(=O)(=O)c1ccccc1	-9.8	2.2	-1.2	-32.0	79.8*	-21.4
S=C(NC1CCCCC1)N(CCc1nc2ccccc2[nH]1)C1CCCC1	-1.4	2.9	1.1	-23.2	50.7*	52.9*
C=CCS/C(N)=N\N=C\c1cc(Br)cc([N+](=O)[O-])c1O	2.0	17.9	6.3	21.6	30.6*	6.5
O=C(NNC(=O)c1ccccn1)c1cccc([N+](=O)[O-])c1	0.3	2.3	-3.9	-2.6	32.3*	7.8
COc1ccc(-n2c(SCC(=O)NCC3CCCO3)nnc2-c2ccncc2)cc1 (stereo not given)	-0.9	.	-2.0	.	3.9	.
N#Cc1ccc(NCCCN2CCC(C(O)(c3ccccc3)c3ccccc3)CC2)cc1	1.5	.	1.9	.	3.3	.
CC(COc1ccc(C#N)c(F)c1)CN1CCC(C(O)(c2ccccc2)c2ccccc2)CC1 (stereo not given)	0.9	.	-1.9	.	8.0	.
CN(CCO)C1CN(Cc2cn(Cc3ccccc3C(F)(F)F)nn2)S(=O)(=O)C1 (stereo not given)	-4.2	.	2.4	.	-7.2	.
CC(C)(C)N(Cc1cn(CC2CCCCC2)nn1)S(=O)(=O)c1ccc(F)cc1Br	-2.5	.	1.5	.	-0.4	.

Screening results from PubChem.
